Assay outcomes deposited in PubChem by several laboratories.
A selection: hits, their analogues and other compounds. The true share with any hit is near 11%.
Diaphorase act: activates diaphorase or chemically reduces, flagging diaphorase assay artifacts; Diaphorase/resazurin coupled assay, resorufin fluorescence, 16 min; stronger effect = higher value; 1 = vehicle wells, 0 = NADH-free wells; activation factor at 20 µM; hit rate 0.005% among 190,000;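 active = diaphorase activity raised at least twofold by the compound at 20 µM; inactive = activation factor below 2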
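Material: purified diaphorase enzyme from Clostridium kluyveri; Also added: 0.114 mM NADH and 0.1 mM resazurin, final amounts; Doses: single compound dose of 20 µM, 1% DMSO final; Times: 16 min enzyme reaction, ambient temperature; Detection: resorufin fluorescence, excitation 544 nm, emission 590 nm; Measure: increased resorufin signal from activators or reducing compounds.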
G6PDH CS: L. mesenteroides G6PDH inhibition counter-screen; Purified L. mesenteroides G6PDH, diaphorase/resazurin coupled fluorescence, 45 min; inhibition, % at 5 µM; hit rate 0.12% among 200,000; AID 1020
Lmaj promast: reduces viability of Leishmania major promastigotes. hit rate 9% among 200,000. AID 1063. resazurin fluorescence viability. inhibition, % at 10 µM;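 also: promastigotes grown with compound for 44 hours at 28 °C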
WT yeast gro inh: growth inhibition of WT yeast, mitochondrial fusion screen. mitochondrial fusion phenotypic screen, WT strain. inhibition, % at 10 µM. hit rate 2.1% among 190,000; in the data active = inhibition above about 58%; tested in S. cerevisiae
Diaph inh CS: diaphorase inhibition or chemical oxidation counter-screen; diaphorase resazurin-to-resorufin fluorescence, NADH, 16 min; bacterial (C. kluyveri) enzyme, not human; inhibition, % at 20 µM; hit rate 0.69% among 190,000; AID 1217;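 active = primary screen inhibition at 20 µM above a set limit, cut at about 50% in these data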
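controls = No-NADH positive control and DMSO neutral control | system = Clostridium kluyveri diaphorase enzyme | timing = reaction incubation of 16 min at room temperature | signal = resorufin fluorescence 544/590 nm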
A number is an active result; n = inactive; x = not tested or not shown. Rule as the data show it, unless noted: active = inhibition above about 50%; inactive = the rest.

SMILES | Diaphorase act | G6PDH CS | Lmaj promast | WT yeast gro inh | Diaph inh CS
CCc1ccc(OCC(O)CN2CCN(c3ccccc3)CC2)cc1 (centres undefined) | n | n | 94.3 | n | n
Cc1ccc(C(=O)Nc2ccc([N+](=O)[O-])cn2)o1 | n | n | n | n | n
COc1ccc(C2=NN(C(C#N)c3ccc(OC)cc3)C(c3ccccc3)C2)cc1 (centres undefined) | n | n | 68.6 | n | n
Cc1ccc(-c2nc3cc(Br)cnc3nc2-c2ccc(C)cc2)cc1 | n | n | n | 76.5 | n
CC(CNCC1CCCO1)COc1ccccc1 (centres undefined) | n | n | 62.0 | n | n
N#CCCSc1ccccc1NC(=O)c1ccc(S(=O)(=O)N2CCCC2)cc1 | n | n | n | n | n
Oc1cccc(/C=N/Nc2cc(N3CCOCC3)nc(N3CCOCC3)n2)c1 | n | n | 61 | n | n
O=S(=O)([N-]c1nc2ccccc2nc1-[n+]1ccccc1)c1ccccc1 | n | n | n | n | n
CCOc1ccc(C(=O)Nc2sc3c(c2C(=O)OC)CC(C)(C)NC3(C)C)cc1 | n | n | 93.9 | n | n
COc1ccc(C(=O)N/N=C/c2cccc3cccnc23)cc1 | n | n | 97.2 | n | n
Cc1[nH]c2ccccc2c1C(c1ccncc1)N1CCN(c2ccc(F)cc2)CC1 (centres undefined) | n | n | 98.8 | n | n
CCC(C)c1ccc(NC(=S)NC2CCN(Cc3ccccc3)CC2)cc1 (centres undefined) | n | n | 86.6 | 74.8 | n
C/C=C(/C(=C/C)c1ccc(O)cc1)c1ccc(O)cc1 | n | n | n | 63.0 | n
COc1ccc(C(=O)NNC(=O)c2ccc(S(=O)(=O)N3CCCCC3)cc2)cc1 | n | n | n | n | n
CC(=O)c1ccc2c(c1)C1C=CCC1C(C(=O)O)N2 (centres undefined) | n | n | n | n | 77.1
C(=N\Nc1nc(Nc2ccccc2)nc(Nc2ccccc2)n1)/c1cccnc1 | n | n | n | 82.8 | n
COc1ccc(-c2cc3nc4c(c(N5CCC6(CC5)OCCO6)n3n2)CCC4)cc1 | n | n | n | n | n
CCCc1ccc(OCC(O)CN2CCN(c3ccccc3)CC2)cc1 (centres undefined) | n | n | 93.9 | n | n
COc1ccc(N(C(=O)CCl)C(C(=O)NC2CCCCC2)c2cccnc2)cc1 (centres undefined) | n | n | 98 | n | n
Cc1ccc(Nc2nc3ccccc3[nH]2)nc1 | n | n | 101 | n | n
CCO[C@@H]1OC(C(=O)NCc2ccccc2)=C[C@H](c2csc3ccccc23)[C@H]1CCCO | n | n | n | n | n
O=C(O)C1C2C=CC(C2)C1C(=O)NCc1cccnc1 (centres undefined) | n | n | n | n | n
CCCn1nnc(NC(=O)c2cccc(Cl)c2)n1 | n | n | n | n | n
CCOc1ccc(NS(=O)(=O)c2ccc(NC(=O)[C@@H]3CCCC[C@@H]3C(=O)O)cc2)cc1 | n | n | n | n | n
Cc1ccn2cc(-c3ccc(NC(=O)c4ccco4)cc3)nc2c1 | n | n | 68 | n | n
SMILES | Diaphorase act | G6PDH CS | Lmaj promast | WT yeast gro inh | Diaph inh CS
O=C(c1ccc(F)cc1)N1CCN(c2ccc([N+](=O)[O-])c(N3CCOCC3)c2)CC1 | n | n | 57 | n | n
O=C(O)c1ccccc1C(=O)NCc1cccnc1 | n | n | n | n | n
C=CCc1cccc(/C=N/NC(=O)CNc2cccc3ccccc23)c1O | n | n | n | 62 | n
NC(=O)C1(N2CCCCC2)CCN(Cc2ccccc2Cl)CC1 | n | n | n | n | n
N#CC(C#N)=c1ccc2c(c1)NC1(CCCCC1)N=2 | n | n | 99.7 | n | n
Cc1cccc(-c2cc3nc4c(c(N5CCC6(CC5)OCCO6)n3n2)CCCC4)c1 | x | x | 65 | x | x
COc1ccc(N(C(C)=O)S(=O)(=O)c2cccc3cccnc23)cc1 | n | n | 54 | n | n
CCCn1c(NC(=O)c2cccc(C)c2C)nc2ccccc21 | n | n | 98 | n | n
Cc1ccc(OCC(=O)c2ccc(Cl)s2)c([N+](=O)[O-])n1 | n | n | n | n | n
COc1cccc(CN2CCN(S(=O)(=O)c3ccc(Br)cc3)CC2)c1 | n | n | n | n | n
CC1=NN(C(C#N)c2cccc([N+](=O)[O-])c2)C(C)(C)C1 (centres undefined) | n | n | n | n | n
Cc1cc(C)c(C(=O)Nc2ccc(Br)c(C(F)(F)F)c2)c(C)c1 | n | n | 98 | 81 | n
S=C(Nc1cccc(Cl)c1)N(CCCN1CCCC1)Cc1cccn1Cc1ccc(Cl)cc1 | n | n | 100 | 81 | n
CSc1ccccc1NC(=S)NC1CCCCC1 | n | n | n | n | n
O=S(=O)(c1ccc(Cl)c(NC(=S)Nc2ccccc2N2CCOCC2)c1)N1CCOCC1 | n | n | n | n | n
